Experimental data published in ChEMBL document CHEMBL4190216, “Asymmetric 1,5-diarylpenta-1,4-dien-3-ones: Antiproliferative activity in prostate epithelial cell models and pharmacokinetic studies” (Eur J Med Chem, 2017).

Legend:
LNCaP [1] = assay: Antiproliferative activity against human LNCAP cells assessed as decrease in cell viability after 3 days by WST assay; type: functional, cell-based; conditions: 72 h
Method in brief: (§1)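 Cells were seeded at 3,200 per well. PC-3 and LNCaP were grown in RPMI-1640 and DU-145 in EMEM, each with 10% FBS and 1% penicillin/streptomycin, at 37 °C and 5% CO2. Cells were exposed for 3 days to at least five concentrations, with DMSO as vehicle control. WST-1 reagent was then added for 3 h at 37 °C and absorbance read at 430 nm. IC50 came from linear inhibition, averaged over triplicates.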

PC-3 [2] = assay: Induction of apoptosis in human PC3 cells assessed as viable cells at 10 uM after 16 hrs by F2N12S/CYTOX AADvanced double staining-based flow cytometric method (reference value: 95%); type: functional; conditions: PC-3, 16 h, read-out: Activity
VCaP = assay: Antiproliferative activity against human VCaP cells expressing androgen receptor splice variants assessed as decrease in cell viability after 5 days by trypan blue exclusion assay; type: functional, cell-based; conditions: 120 h
PC-3 [3] = assay: Induction of apoptosis in human PC3 cells assessed as early apoptotic cells at 8 uM after 16 hrs by F2N12S/CYTOX AADvanced double staining-based flow cytometric method (reference value: 2%); type: functional
PC-3 [4] = assay: Potency index, ratio of curcumin IC50 to test compound IC50 for human PC3 cells; type: functional
PC-3 [5] = assay: Induction of apoptosis in human PC3 cells assessed as viable cells at 4 uM after 16 hrs by F2N12S/CYTOX AADvanced double staining-based flow cytometric method (reference value: 95%); type: functional; conditions: PC-3, 16 h, read-out: Activity
PC-3 [6] = assay: Induction of apoptosis in human PC3 cells assessed as late apoptotic/necrotic cells at 4 uM after 16 hrs by F2N12S/CYTOX AADvanced double staining-based flow cytometric method (reference value: 3%); type: functional
[7] = Tmax in Sprague-Dawley rat at 10 mg/kg administered via oral gavage by HPLC-MS/MS analysis; type: ADME, organism-based; conditions: in vivo
[8] = Plasma concentration in Sprague-Dawley rat at 10 mg/kg administered via oral gavage measured at 1 hr by HPLC-MS/MS analysis; type: ADME, organism-based
PC-3 [9] = assay: Induction of apoptosis in human PC3 cells assessed as late apoptotic/necrotic cells at 15 uM after 16 hrs by F2N12S/CYTOX AADvanced double staining-based flow cytometric method (reference value: 3%); type: functional
LNCaP [10] = assay: Potency index, ratio of curcumin IC50 to test compound IC50 for human LNCAP cells; type: functional
PC-3 [11] = assay: Induction of apoptosis in human PC3 cells assessed as viable cells at 6 uM after 16 hrs by F2N12S/CYTOX AADvanced double staining-based flow cytometric method (reference value: 95%); type: functional; conditions: PC-3, 16 h, read-out: Activity
PC-3 [12] = assay: Cell cycle arrest in human PC3 cells assessed as accumulation at G0/G1 phase at 4 uM after 24 hrs by propidium iodide staining-based flow cytometric method (reference value: 59 to 62%); type: functional
PC-3 [13] = assay: Induction of apoptosis in human PC3 cells assessed as early apoptotic cells at 10 uM after 16 hrs by F2N12S/CYTOX AADvanced double staining-based flow cytometric method (reference value: 2%); type: functional
PC-3 [14] = assay: Cell cycle arrest in human PC3 cells assessed as accumulation at G0/G1 phase at 4 uM after 16 hrs by propidium iodide staining-based flow cytometric method (reference value: 51 to 52%); type: functional
PC-3 [15] = assay: Induction of apoptosis in human PC3 cells assessed as late apoptotic/necrotic cells at 8 uM after 16 hrs by F2N12S/CYTOX AADvanced double staining-based flow cytometric method (reference value: 3%); type: functional
PC-3 [16] = assay: Induction of apoptosis in human PC3 cells assessed as late apoptotic/necrotic cells at 6 uM after 16 hrs by F2N12S/CYTOX AADvanced double staining-based flow cytometric method (reference value: 3%); type: functional
DU-145 [17] = assay: Antiproliferative activity against human DU145 cells assessed as decrease in cell viability after 3 days by WST assay; type: functional, cell-based; conditions: DU-145, 72 h; method in brief: as §1
PC-3 [18] = assay: Induction of apoptosis in human PC3 cells assessed as viable cells at 8 uM after 16 hrs by F2N12S/CYTOX AADvanced double staining-based flow cytometric method (reference value: 95%); type: functional; conditions: PC-3, 16 h, read-out: Activity
PC-3 [19] = assay: Induction of apoptosis in human PC3 cells assessed as early apoptotic cells at 6 uM after 16 hrs by F2N12S/CYTOX AADvanced double staining-based flow cytometric method (reference value: 2%); type: functional
PC-3 [20] = assay: Induction of apoptosis in human PC3 cells assessed as viable cells at 15 uM after 16 hrs by F2N12S/CYTOX AADvanced double staining-based flow cytometric method (reference value: 95%); type: functional; conditions: PC-3, 16 h, read-out: Activity
[21] = Cmax in Sprague-Dawley rat at 10 mg/kg administered via oral gavage by HPLC-MS/MS analysis; type: ADME, organism-based; set-up: dose 10 mg/kg, route oral; conditions: in vivo
[22] = Plasma concentration in Sprague-Dawley rat at 10 mg/kg administered via oral gavage measured at 6 hrs by HPLC-MS/MS analysis; type: ADME, organism-based
PC-3 [23] = assay: Antiproliferative activity against human PC3 cells assessed as decrease in cell viability after 3 days by WST assay; type: functional, cell-based; conditions: PC-3, 72 h; method in brief: as §1
[24] = AUC in Sprague-Dawley rat at 10 mg/kg administered via oral gavage by HPLC-MS/MS analysis; type: ADME, organism-based; conditions: in vivo
PWR-1E [25] = assay: Antiproliferative activity against human PWR-1E cells expressing androgen receptor and PSA assessed as decrease in cell viability after 3 days by WST assay; type: functional, cell-based; conditions: 72 h
Method in brief: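 Non-malignant prostate epithelial PWR-1E (adenovirus 12/SV40-immortalized) was seeded at 5,000 per well. Cells were exposed for 3 days at 37 °C in a CO2 incubator to at least five concentrations, with DMSO as vehicle control. WST-1 reagent was then added for 3 h at 37 °C and absorbance read at 430 nm. IC50 came from linear inhibition, as the mean of triplicate determinations.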

[26] = Antiproliferative activity against human LNCaP95 cells expressing androgen receptor splice variants assessed as decrease in cell viability after 5 days by trypan blue exclusion assay; type: functional, cell-based; conditions: LNCaP-95, 120 h
PC-3 [27] = assay: Induction of apoptosis in human PC3 cells assessed as early apoptotic cells at 15 uM after 16 hrs by F2N12S/CYTOX AADvanced double staining-based flow cytometric method (reference value: 2%); type: functional
Rattus norvegicus [28] = assay: Acute toxicity in Sprague-Dawley rat assessed as mortality at 10 mg/kg administered via oral gavage after 48 hrs; type: organism-based; conditions: in vivo
Method in brief: (§2)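 Male Sprague-Dawley rats (250–300 g, n = 4) each received a single 10 mg/kg oral gavage dose. The vehicle was 5% DMSO, 40% polyethylene glycol 400 and 55% saline. Blood was drawn from the lateral tail vein at 1, 3, 6 and 24 h for plasma drug levels. Toxicity was scored as observed deaths after dosing.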

DU-145 [29] = assay: Potency index, ratio of curcumin IC50 to test compound IC50 for human DU145 cells; type: functional
[30] = Plasma concentration in Sprague-Dawley rat at 10 mg/kg administered via oral gavage measured after 1 day by HPLC-MS/MS analysis; type: ADME, organism-based
PC-3 [31] = assay: Induction of apoptosis in human PC3 cells assessed as early apoptotic cells at 2 uM after 16 hrs by F2N12S/CYTOX AADvanced double staining-based flow cytometric method (reference value: 2%); type: functional
PC-3 [32] = assay: Cell cycle arrest in human PC3 cells assessed as accumulation at G2 phase at 4 uM after 24 hrs by propidium iodide staining-based flow cytometric method (reference value: 24%); type: functional
CWR22R = assay: Antiproliferative activity against human 22Rv1 cells expressing androgen receptor splice variants assessed as decrease in cell viability after 5 days by trypan blue exclusion assay; type: functional, cell-based; conditions: 22Rv1, 120 h
PC-3 [33] = assay: Induction of apoptosis in human PC3 cells assessed as viable cells at 2 uM after 16 hrs by F2N12S/CYTOX AADvanced double staining-based flow cytometric method (reference value: 95%); type: functional; conditions: PC-3, 16 h, read-out: Activity
[34] = Plasma concentration in Sprague-Dawley rat at 10 mg/kg administered via oral gavage measured at 3 hrs by HPLC-MS/MS analysis; type: ADME, organism-based
PC-3 [35] = assay: Induction of apoptosis in human PC3 cells assessed as late apoptotic/necrotic cells at 2 uM after 16 hrs by F2N12S/CYTOX AADvanced double staining-based flow cytometric method (reference value: 3%); type: functional
PC-3 [36] = assay: Induction of apoptosis in human PC3 cells assessed as late apoptotic/necrotic cells at 10 uM after 16 hrs by F2N12S/CYTOX AADvanced double staining-based flow cytometric method (reference value: 3%); type: functional
PWR-1E [37] = assay: Potency index, ratio of curcumin IC50 to test compound IC50 for human PWR-1E cells expressing androgen receptor and PSA; type: functional
[38] = Retention time of the compound; type: physicochemical
[39] = Drug metabolism in human liver microsomes assessed as (1Z,4E)-1-(1-ethyl-1H-benzo[d]imidazol-2-yl)-1-hydroxy-5-(2-methyl-4-(trifluoromethyl)thiazol-5-yl)penta-1,4-dien-3-one formation at 10 mM after 60 mins by UHPLC analysis; type: ADME, microsome
Method in brief: (§3)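 Pooled human liver microsomes in potassium phosphate buffer (pH 7.4) with NADPH solutions A and B were preincubated for 5 min at 37 °C. Compound was then added from a 10 mM stock (3 μL into 300 μL total) and incubated 60 min at 37 °C. Reactions were quenched with an equal volume of methanol and centrifuged (10,000 × g, 4 min, 4 °C). Supernatant went to UHPLC–high-resolution MS for metabolite identification.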

[40] = Drug metabolism in human liver microsomes assessed as (1Z,4E)-5-(1-ethyl-1H-benzo[d]imidazol-2-yl)-1-hydroxy-1-(2-methyl-4-(trifluoromethyl)thiazol-5-yl)penta-1,4-dien-3-one formation at 10 mM after 60 mins by UHPLC analysis; type: ADME, microsome; method in brief: as §3
Rattus norvegicus [41] = assay: Acute toxicity in Sprague-Dawley rat at 10 mg/kg administered via oral gavage; type: organism-based; conditions: in vivo; method in brief: as §2
Rattus norvegicus [42] = assay: Acute toxicity in Sprague-Dawley rat assessed as mortality at 10 mg/kg administered via oral gavage after 72 hrs; type: organism-based; conditions: in vivo; method in brief: as §2

CCCn1ccnc1/C=C/C(=O)/C=C/c1nc2ccccc2n1CCC
IC50 (LNCaP [1]): 220 nM | viability at 10 µM (PC-3 [2]): 8% | IC50 (VCaP): 1120 nM | Activity (PC-3 [3]): 45% | Ratio IC50 (PC-3 [4]): 254 | viability at 4 µM (PC-3 [5]): 55% | Activity (PC-3 [6]): 23% | Tmax [7]: 6 h | concentration at 1 h [8]: 114 ng/mL | Activity (PC-3 [9]): 47% | Ratio IC50 (LNCaP [10]): 62 | viability at 6 µM (PC-3 [11]): 22% | Activity (PC-3 [12]): 76% | Activity (PC-3 [13]): 49% | Activity (PC-3 [14]): 78% | Activity (PC-3 [15]): 42% | Activity (PC-3 [16]): 35% | IC50 (DU-145 [17]): 220 nM | viability at 8 µM (PC-3 [18]): 13% | Activity (PC-3 [19]): 43% | viability at 15 µM (PC-3 [20]): 1% | Cmax [21]: 281 ng/mL | concentration at 6 h [22]: 281 ng/mL | IC50 (PC-3 [23]): 100 nM | AUC [24]: 4390 ng·h/mL | IC50 (PWR-1E [25]): 20 nM | IC50 [26]: 350 nM | Activity (PC-3 [27]): 52% | Activity (Rattus norvegicus [28]): Toxic | Ratio IC50 (DU-145 [29]): 119 | concentration at 24 h [30]: 86 ng/mL | Activity (PC-3 [31]): 3% | Activity (PC-3 [32]): 14% | IC50 (CWR22R): 220 nM | viability at 2 µM (PC-3 [33]): 93% | concentration at 3 h [34]: 196 ng/mL | Activity (PC-3 [35]): 4% | Activity (PC-3 [36]): 43% | Ratio IC50 (PWR-1E [37]): 443

CCn1c(/C=C/C(=O)/C=C/c2sc(C)nc2C(F)(F)F)nc2ccccc21
Retention_time [38]: 5.05 min | Drug metabolism [39]: Metabolite_Detected | IC50 (LNCaP [1]): 250 nM | IC50 (VCaP): 1410 nM | Ratio IC50 (PC-3 [4]): 110 | Tmax [7]: 6 h | concentration at 1 h [8]: 112 ng/mL | Ratio IC50 (LNCaP [10]): 54 | IC50 (DU-145 [17]): 500 nM | Drug metabolism [40]: Metabolite_Detected | Cmax [21]: 3.25 µM | concentration at 6 h [22]: 1230 ng/mL | IC50 (PC-3 [23]): 230 nM | AUC [24]: 18300 ng·h/mL | IC50 (PWR-1E [25]): 80 nM | IC50 [26]: 380 nM | Activity (Rattus norvegicus [41]): Non-Toxic | Ratio IC50 (DU-145 [29]): 53 | concentration at 24 h [30]: 314 ng/mL | IC50 (CWR22R): 220 nM | concentration at 3 h [34]: 982 ng/mL

CC(C)n1c(/C=C/C(=O)/C=C/c2ccccn2)nc2ccccc21
IC50 (LNCaP [1]): 30 nM | IC50 (VCaP): 640 nM | Ratio IC50 (PC-3 [4]): 636 | Tmax [7]: 3 h | concentration at 1 h [8]: 823 ng/mL | IC50 (DU-145 [17]): 120 nM | Cmax [21]: 13.5 µM | concentration at 6 h [22]: 456 ng/mL | IC50 (PC-3 [23]): 40 nM | AUC [24]: 17600 ng·h/mL | IC50 (PWR-1E [25]): 10 nM | IC50 [26]: 260 nM | Ratio IC50 (DU-145 [29]): 219 | concentration at 24 h [30]: 103 ng/mL | IC50 (CWR22R): 450 nM | concentration at 3 h [34]: 4260 ng/mL | Activity (Rattus norvegicus [42]): Toxic | Ratio IC50 (PWR-1E [37]): 885
